According to ChEMBL document CHEMBL3286255, “Rational design and synthesis of novel thiazolidin-4-ones as non-nucleoside HIV-1 reverse transcriptase inhibitors” (Bioorg Med Chem, 2014):

Legend:
[1] = system: Human immunodeficiency virus 1; experiment: Antiviral activity against R5 tropic Human immunodeficiency virus 1 ADA5 subtype B infected in human TZM-bl cells assessed as reduction in virus-induced cytopathic effect after 48 hrs by luminescence assay; type: functional, organism-based
Procedure, shortened: (§1)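 TZM-bl cells (HeLa-derived; CD4, CXCR4, CCR5; LTR-driven luciferase) seeded 1×10^4/well, left overnight at 37 °C, 5% CO2, then infected with 400 TCID50 virus for 2 h. Serial compound dilutions added in duplicate, only at levels giving >50% viability. […] Mean of two independent assays; nevirapine as positive control.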

[2] = system: Human immunodeficiency virus 1; experiment: Antiviral activity against R5 tropic Human immunodeficiency virus 1 VB59 subtype C infected in human TZM-bl cells assessed as reduction in virus-induced cytopathic effect after 48 hrs by luminescence assay; type: functional, organism-based; procedure, shortened: as §1
[3] = system: Human immunodeficiency virus; experiment: Inhibition of HIV reverse transcriptase at 100 ug/ml after 1 hr by ELISA relative to control
Procedure, shortened: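 Kit ELISA for HIV RT. Template/primer, biotin- and DIG-labelled dNTPs and RT enzyme in lysis buffer incubated 1 h at 37 °C. Product captured on streptavidin, detected with anti-DIG-peroxidase and ABTS substrate, and read at 405 nm. Percent inhibition calculated against a no-inhibitor sample.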

[4] = Selectivity index, ratio of CC50 for human TZM-bl cells to EC50 for X4 tropic Human immunodeficiency virus 1 3B subtype B; type: toxicity, cell-based; conditions: read-out: Ratio CC50/EC50
[5] = system: Human immunodeficiency virus 1; experiment: Antiviral activity against X4 tropic Human immunodeficiency virus 1 3B subtype B infected in human TZM-bl cells assessed as reduction in virus-induced cytopathic effect after 48 hrs by luminescence assay; type: functional, organism-based; procedure, shortened: as §1
[6] = Cytotoxicity against human TZM-bl cells after 48 hrs by MTT assay; type: cell-based
Procedure, shortened: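 TZM-bl cells seeded 1×10^4/well and left overnight at 37 °C, 5% CO2. Medium then replaced with a two-fold dilution series of compound in quadruplicate. […] Mean of three independent assays.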

[7] = Selectivity index, ratio of CC50 for human TZM-bl cells to EC50 for R5 tropic Human immunodeficiency virus 1 ADA5 subtype B; type: toxicity, cell-based; conditions: read-out: Ratio CC50/EC50
[8] = system: Human immunodeficiency virus 1; experiment: Antiviral activity against X4 tropic Human immunodeficiency virus 1 UG070 subtype D infected in human TZM-bl cells assessed as reduction in virus-induced cytopathic effect after 48 hrs by luminescence assay; type: functional, organism-based; procedure, shortened: as §1
[9] = Selectivity index, ratio of CC50 for human TZM-bl cells to EC50 for R5 tropic Human immunodeficiency virus 1 VB59 subtype C; type: toxicity, cell-based; conditions: read-out: Ratio CC50/EC50
[10] = Selectivity index, ratio of CC50 for human TZM-bl cells to EC50 for X4 tropic Human immunodeficiency virus 1 UG070 subtype D; type: toxicity, cell-based; conditions: read-out: Ratio CC50/EC50
[11] = Human immunodeficiency virus 1, ADA5 subtype B, TZM-bl, 48 h, read-out: EC50
[12] = Human immunodeficiency virus 1, VB59 subtype C, TZM-bl, 48 h, read-out: EC50
[13] = Human immunodeficiency virus 1, 3B subtype B, TZM-bl, 48 h, read-out: EC50
[14] = Human immunodeficiency virus 1, UG070 subtype D, TZM-bl, 48 h, read-out: EC50

## O=C(NN1C(=O)CSC1c1c(Cl)cccc1Cl)c1ccncc1 (configuration not stated)
[1]; [11]
  EC50: 9.72 µM
[2]; [12]
  EC50: 26.3 µM
[3]
  inhibition: 18.9%
[4]
  selectivity ratio: 4.64
[5]; [13]
  EC50: 36.7 µM
[6]
  CC50 at 48 h: 170 µM
[7]
  selectivity ratio: 17.5
[8]; tzm-bl
  EC50: Not Active
[9]
  selectivity ratio: 6.47

## Cc1cc(N2C(=O)CSC2c2c(F)cccc2F)nc(C)c1Br (configuration not stated)
[1]; [11]
  EC50: 0.7 µM
[2]; [12]
  EC50: 0.77 µM
[3]
  inhibition: 81.8%
[4]
  selectivity ratio: 192
[5]; [13]
  EC50: 0.35 µM
[6]
  CC50 at 48 h: 67.1 µM
[7]
  selectivity ratio: 95.9
[10]
  selectivity ratio: 134
[8]; [14]
  EC50: 0.5 µM
[9]
  selectivity ratio: 87.2

## Cc1cc(C)nc(N2C(=O)CSC2c2ccc(C#N)cc2)n1 (configuration not stated)
[1]; [11]
  EC50: 99.3 µM
[2]; tzm-bl
  EC50: Not Active
[3]
  inhibition: 41.5%
[4]
  selectivity ratio: 0.97
[5]; [13]
  EC50: 115 µM
[6]
  CC50 at 48 h: 113 µM
[7]
  selectivity ratio: 1.13
[8]; tzm-bl
  EC50: Not Active

## Cc1cc(N2C(=O)CSC2c2ccc(C#N)cc2)nc(C)c1Br (configuration not stated)
[1]; [11]
  EC50: 39.1 µM
[3]
  inhibition: 37.5%
[5]; tzm-bl
  EC50: Not Active
[6]
  CC50 at 48 h: 43.8 µM
[7]
  selectivity ratio: 1.11

## Cc1cccc(C)c1C1SCC(=O)N1NC(=O)c1ccncc1 (configuration not stated)
[1]; [11]
  EC50: 18.9 µM
[2]; tzm-bl
  EC50: Not Active
[3]
  inhibition: 14.2%
[4]
  selectivity ratio: 1.47
[5]; [13]
  EC50: 29.4 µM
[6]
  CC50 at 48 h: 43.4 µM
[7]
  selectivity ratio: 2.29
[10]
  selectivity ratio: 1.11
[8]; [14]
  EC50: 38.8 µM

## O=C1CSC(c2c(Cl)cccc2Cl)N1c1ncnc2[nH]cnc12 (configuration not stated)
[1]; [11]
  EC50: 11.7 µM
[3]
  inhibition: 50.2%
[4]
  selectivity ratio: 1.1
[5]; [13]
  EC50: 11.8 µM
[6]
  CC50 at 48 h: 13.1 µM
[7]
  selectivity ratio: 1.11

## N#Cc1ccc(NN2C(=O)CSC2c2c(F)cccc2Cl)cc1 (configuration not stated)
[1]; [11]
  EC50: 16.2 µM
[2]; [12]
  EC50: 35 µM
[3]
  inhibition: 26.3%
[4]
  selectivity ratio: 2.27
[5]; [13]
  EC50: 33.5 µM
[6]
  CC50 at 48 h: 76.5 µM
[7]
  selectivity ratio: 4.7
[10]
  selectivity ratio: 1.54
[8]; [14]
  EC50: 49.6 µM
[9]
  selectivity ratio: 2.18

## Cc1ccnc(N2C(=O)CSC2c2ccc(C#N)cc2)n1 (configuration not stated)
[1]; [11]
  EC50: 55 µM
[2]; tzm-bl
  EC50: Not Active
[3]
  inhibition: 43.5%
[4]
  selectivity ratio: 1.41
[5]; [13]
  EC50: 85.7 µM
[6]
  CC50 at 48 h: 121 µM
[7]
  selectivity ratio: 2.2
[8]; tzm-bl
  EC50: Not Active

## N#Cc1ccc(C2SCC(=O)N2c2ccc(C#N)cc2)cc1 (configuration not stated)
[1]; [11]
  EC50: 61.2 µM
[2]; [12]
  EC50: 55.7 µM
[4]
  selectivity ratio: 1.1
[5]; [13]
  EC50: 67.8 µM
[6]
  CC50 at 48 h: 75 µM
[7]
  selectivity ratio: 1.22
[10]
  selectivity ratio: 1.18
[8]; [14]
  EC50: 63.4 µM
[9]
  selectivity ratio: 1.34

## COc1cccc(OC)c1C1SCC(=O)N1c1cc(C)on1 (configuration not stated)
[1]; tzm-bl
  EC50: Not Active
[2]; [12]
  EC50: 20.2 µM
[3]
  inhibition: 62.2%
[4]
  selectivity ratio: 11
[5]; [13]
  EC50: 11.3 µM
[6]
  CC50 at 48 h: 125 µM
[10]
  selectivity ratio: 6.77
[8]; [14]
  EC50: 18.4 µM
[9]
  selectivity ratio: 6.18

## Cc1ccc(S(=O)(=O)NN2C(=O)CSC2c2c(Cl)cccc2Cl)cc1 (configuration not stated)
[1]; [11]
  EC50: 4.55 µM
[2]; tzm-bl
  EC50: Not Active
[3]
  inhibition: 57.9%
[4]
  selectivity ratio: 2.57
[5]; [13]
  EC50: 29.4 µM
[6]
  CC50 at 48 h: 75.7 µM
[7]
  selectivity ratio: 16.6
[8]; tzm-bl
  EC50: Not Active

## O=C(NN1C(=O)CSC1c1c(F)cccc1Cl)c1ccncc1 (configuration not stated)
[1]; tzm-bl
  EC50: Not Active
[3]
  inhibition: 81.7%
[5]; tzm-bl
  EC50: Not Active
[6]
  CC50 at 48 h: 105 µM

## COc1cc(OC)nc(N2C(=O)CSC2c2ccc(C#N)cc2)n1 (configuration not stated)
[1]; [11]
  EC50: 57 µM
[2]; tzm-bl
  EC50: Not Active
[3]
  inhibition: 12.2%
[4]
  selectivity ratio: 1.27
[5]; [13]
  EC50: 68 µM
[6]
  CC50 at 48 h: 86.5 µM
[7]
  selectivity ratio: 1.51
[8]; tzm-bl
  EC50: Not Active

## Cc1cc(N2C(=O)CSC2c2c(Cl)cccc2[N+](=O)[O-])nc(C)c1Br (configuration not stated)
[3]
  inhibition: 77.8%

## Cc1cc(N2C(=O)CSC2c2ccc(C#N)cc2)no1 (configuration not stated)
[1]; [11]
  EC50: 81.1 µM
[2]; [12]
  EC50: 68.7 µM
[3]
  inhibition: 27.6%
[4]
  selectivity ratio: 1.57
[5]; [13]
  EC50: 88.7 µM
[6]
  CC50 at 48 h: 140 µM
[7]
  selectivity ratio: 1.72
[9]
  selectivity ratio: 2.04
